Assay outcomes as filed in PubChem.
In the library only some 1.8% were active in any assay of this set; here they are far more common.
SIAE inh: blocks human sialic acid acetylesterase; inhibition, % at 9.66 µM; Q9HAT2; 0.69% of 370,000 active; AID 1053197; SIAE FP-Rh probe binding, fluorescence polarization;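 active = inhibition above a cutoff: mean of compounds within the control limits plus 3 SD of those, cut at about 17% in these data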;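 also: 0% = plate median of compound wells and 100% = probe without SIAE protein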
PME-1 primary: blocks human protein phosphatase methylesterase 1; 0.53% of 320,000 active; Q9Y570; recombinant PME-1, FP-Rh probe fluorescence polarization; inhibition, % at 5.9 µM;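 active = inhibition above the campaign mean of all compounds plus 3 SD, cut at about 26% in these data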;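 also: competitive labeling of PME-1 active site by serine hydrolase directed probe; 0% = PME-1 with DMSO and 100% = wells lacking PME-1 enzyme; inhibitors block probe labeling so polarization falls and inhibition rises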
Fam108B inh: blocks mouse Fam108B hydrolase in RBBP9 counter-screen. recombinant Fam108B, FP-Rh probe fluorescence polarization. inhibition, % at 9.51 µM. 0.33% of 300,000 active. AID 1947;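 active = inhibition above the screen mean inhibition plus 3 SD, computed separately per campaign, cut at about 18% in these data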;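 also: inhibitors lower polarization as less probe binds the enzyme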
HTRA1 inh: blocks human HTRA1 serine peptidase; AID 504803; Q92743; 0.5% of 340,000 active; inhibition, % at 5.96 µM; recombinant HTRA1, FP-rhodamine activity-based probe, fluorescence polarization; in the data active = inhibition above about 36%;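 also: 0% = enzyme with DMSO and 100% = wells lacking enzyme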
Target sequence (Q92743 whole entry, looked up): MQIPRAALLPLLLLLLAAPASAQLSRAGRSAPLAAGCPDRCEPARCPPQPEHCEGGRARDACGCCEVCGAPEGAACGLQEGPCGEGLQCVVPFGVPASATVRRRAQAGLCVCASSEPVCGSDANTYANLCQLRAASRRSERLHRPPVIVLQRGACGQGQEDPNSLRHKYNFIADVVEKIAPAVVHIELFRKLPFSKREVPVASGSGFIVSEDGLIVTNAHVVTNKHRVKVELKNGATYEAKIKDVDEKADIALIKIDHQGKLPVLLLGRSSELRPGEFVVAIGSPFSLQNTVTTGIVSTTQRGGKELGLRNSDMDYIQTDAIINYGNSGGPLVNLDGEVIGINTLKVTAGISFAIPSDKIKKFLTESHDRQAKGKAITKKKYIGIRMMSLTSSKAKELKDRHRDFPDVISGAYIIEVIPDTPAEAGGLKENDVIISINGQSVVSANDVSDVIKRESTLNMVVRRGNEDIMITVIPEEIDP
TCR CD3 inh: human TCR-CD3 binding inhibition | inhibition, % at 9.4 µM | AID 651800 | TAMRA-labeled TCR probe fluorescence, biochemical | 0.37% of 360,000 active;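 also: recombinant mutant TCR 2C K166C tagged with TAMRA read by polarization; 0% = receptor in buffer alone and 100% = receptor with positive control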
mABHD4 FP: inhibitors of mouse ABHD4; Q8VD66; purified mABHD4, FP-Rh probe fluorescence polarization; inhibition, % at 8.92 µM; 0.54% of 370,000 active; AID 720543;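 active = inhibition exceeding the mean over every tested compound plus 3 SD, cut at about 30% in these data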;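 also: 0% = plate median of compound wells and 100% = S159A mutant with DMSO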
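Assay system: Wild-type mouse ABHD4 protein | Medium: HEPES pH 7.0 buffer, 150 mM NaCl, 0.01% Pluronic F-127 | Incubation: Enzyme–compound pre-incubation 45 min, then probe 60 min, both 25 °C | Technique: Fluorescence polarization with parallel and perpendicular emission, 525/598 nm | Evaluation: % inhibition of FP-Rh probe binding versus controls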
BSA probe FL: counter-screen for TCR-CD3 interaction inhibitors: BSA probe; 10% of 1,200 active; shares compounds with TCR CD3 inh; TAMRA-labeled BSA probe fluorescence counterscreen; inhibition, % at 9.4 µM; AID 652035; in the data active = inhibition above about 23%;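 also: 0% = buffer low control and 100% = reference high control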
TCR-CD3 inh conf: confirmation of human TCR-CD3 interaction inhibitors; TAMRA-labeled TCR probe fluorescence binding assay; shares compounds with TCR CD3 inh; inhibition, % at 9.4 µM; 48% of 1,200 active; AID 652036
* = called active by the depositor; x = no result shown; + = active, no number; ! = not confirmed by another sample. Rule as the data show it, unless noted: active = inhibition above about 19%; inactive = the rest.

SMILES	SIAE inh	PME-1 primary	Fam108B inh	HTRA1 inh	TCR CD3 inh	mABHD4 FP	BSA probe FL	TCR-CD3 inh conf
COc1ccc(N2CC(C(=O)N3CCCC(C)C3)CC2=O)cc1 (configuration not stated)	2	5	0	3	142*	-5	0	0
CCN(CC)S(=O)(=O)c1ccc(NC(=O)COC(=O)c2ccc(NC(=O)CC#N)cc2)cc1	-37	-7	-5	-24	20*	12	-3	0
O=C(NNC(=O)c1cc2ccccc2cc1O)Nc1ccc(Br)cc1	16	1	2	10	23*	6	-11	22*
Nn1cc(-c2ccccc2)nc1SCC(=O)NCC1CCCO1 (configuration not stated)	2	1	-5	-6	6	-1	x	x
O=C(NCc1ccncc1)c1cccc(S(=O)(=O)Nc2ccc(F)cc2)c1	6	x	x	0	0	5	x	x
CCc1ccccc1NC(=O)NNC(=O)c1ccc2ccccc2c1O	16	2	4	18	26*	11	-4	22*
Oc1ccc(-c2cn3c(n2)SCC3)cc1	-1	2	5	3	-3	-4	x	x
CCCCC(CCC(=O)O)(C(=O)OCC)c1csc(Nc2ccccc2)n1 (configuration not stated)	x	-2	-2	1	x	x	x	x
Cc1ccc(C(=O)OCC(=O)Nc2ccc(C(N)=O)cc2)s1	2	-1	x	10	+	5	-1	2
O=C(c1cccc(F)c1F)N1CCCC(c2nc(-c3cccs3)no2)C1 (configuration not stated)	1	x	x	x	x	-2	x	x
O=C(NC(=S)Nc1ccc(Br)cn1)c1cccs1	-3	3	1	3	27*	6	3	1
Cc1c(OC(C(=O)O)c2ccccc2)ccc2c1oc(=O)c1ccccc12 (configuration not stated)	-9	-3	-7	-8	19*	-2	2	0
CC(=O)NC1=NN(C(C)=O)C(C)(c2ccc(C)o2)S1 (configuration not stated)	3	-4	-1	-5	-8	8	x	x
COc1ccc2c(c1)CN1C(=O)N(Cc3ccc(F)cc3)S(=O)(=O)CC21 (configuration not stated)	2	x	x	x	x	-6	x	x
COc1ccc(C(=O)NNC(=S)NC(=O)c2cccc([N+](=O)[O-])c2)cc1	12	2	-1	13	21*	13	-5	29*
COc1ccc(NC(=O)NNC(=O)c2ccc3ccccc3c2O)c(OC)c1	15	3	2	17	42*	14	-14	31*
Cc1ccc(C(=O)NCCCC(=O)O)o1	-5	-1	2	0	41*	-9	1	1
O=C(O)c1cccc(-n2cccc2/C=C2/NC(=O)N(c3ccc(Cl)cc3)C2=O)c1	-2	x	x	11	36*	4	-11	31*
O=C(NCc1cccc(Cl)c1)O[C@H]1CC[C@@]23CCCN2C(=O)CCC[C@H]3C1	0	x	x	x	x	2	x	x
CN(C)S(=O)(=O)c1cccc(NC(=S)NNC(=O)c2cc3ccccc3cc2O)c1	-14	27*	x	25	23*	-26	-11	13
CCOC(=O)C1CCN(C(=O)C(Cc2ccc3c(c2)OCO3)NC(C)=O)CC1 (configuration not stated)	4	x	x	x	x	3	x	x
CC(C)c1cc(C(=O)O)c2ccccc2n1	4	-2	-2	8	34*	7	8	6
NC(=O)[C@H]1CC2(CC(c3cccc(NC(=O)COc4ccc(Cl)cc4)c3)=NO2)CN1C(=O)CC(c1ccccc1)c1ccccc1 (some centres not stated)	-73	-43	-29	-101	54*	-85	12	30*
C=C(C)Cn1c(SCC)nc2ccccc2c1=O	1	-6	3	-2	0	3	x	x
CC(C)C1O/C(=N/C(=O)Nc2ccc(Cl)c(Cl)c2)NC1=O (configuration not stated)	-105	-51	-40	-20	35*	-59	1	4
